# Compounds with a hit are over-represented: about 4.1% of the library has one in this group of screens.
# hERG protect: shields human hERG channel from block by proarrhythmic agents. Q12809. CHO-hERG, FluxOR thallium flux, dofetilide IC70 present. activation (rescue from dofetilide block), less the hit threshold, % at 10 µM. 310,000 compounds, 0.51% hits. AID 1511;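 active = activation above the mean of controls blocked by dofetilide plus 5 SD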;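 note: thallium influx through hERG after potassium depolarization seen as dye fluorescence rise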
# Target sequence (Q12809 whole entry, looked up): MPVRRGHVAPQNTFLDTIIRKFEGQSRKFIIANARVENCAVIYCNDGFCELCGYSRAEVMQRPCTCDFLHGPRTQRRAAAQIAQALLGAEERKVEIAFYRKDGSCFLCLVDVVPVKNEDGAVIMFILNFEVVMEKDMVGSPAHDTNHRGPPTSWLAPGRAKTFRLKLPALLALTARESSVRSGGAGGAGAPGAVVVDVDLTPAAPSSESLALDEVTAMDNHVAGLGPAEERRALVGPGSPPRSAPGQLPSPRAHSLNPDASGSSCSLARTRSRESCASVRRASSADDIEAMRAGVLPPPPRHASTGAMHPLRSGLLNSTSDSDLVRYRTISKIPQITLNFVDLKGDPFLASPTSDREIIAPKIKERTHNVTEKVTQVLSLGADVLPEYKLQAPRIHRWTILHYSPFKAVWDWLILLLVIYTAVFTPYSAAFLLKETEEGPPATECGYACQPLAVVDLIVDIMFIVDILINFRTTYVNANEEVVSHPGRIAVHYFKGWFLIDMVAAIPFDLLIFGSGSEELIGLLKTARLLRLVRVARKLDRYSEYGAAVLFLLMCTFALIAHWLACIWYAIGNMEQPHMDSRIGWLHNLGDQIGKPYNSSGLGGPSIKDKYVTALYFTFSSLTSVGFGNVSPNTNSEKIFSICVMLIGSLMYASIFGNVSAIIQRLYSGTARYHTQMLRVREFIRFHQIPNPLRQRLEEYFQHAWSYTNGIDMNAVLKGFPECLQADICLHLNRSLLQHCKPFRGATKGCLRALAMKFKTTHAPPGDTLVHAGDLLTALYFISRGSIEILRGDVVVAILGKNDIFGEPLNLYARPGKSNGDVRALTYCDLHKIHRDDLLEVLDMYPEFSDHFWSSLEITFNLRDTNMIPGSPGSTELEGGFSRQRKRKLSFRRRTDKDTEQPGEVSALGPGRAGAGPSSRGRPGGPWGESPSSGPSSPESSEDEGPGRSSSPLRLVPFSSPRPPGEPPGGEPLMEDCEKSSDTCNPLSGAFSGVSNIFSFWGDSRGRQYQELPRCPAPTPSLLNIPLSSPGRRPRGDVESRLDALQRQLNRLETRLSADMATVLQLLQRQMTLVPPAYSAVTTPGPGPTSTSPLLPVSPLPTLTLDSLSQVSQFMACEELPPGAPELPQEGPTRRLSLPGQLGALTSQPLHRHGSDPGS
# Cl transport mod: KCC2 (human) Cl- transport modulation; 190,000 compounds, 2.2% hits; B-score of Tl+ flux slope (higher = more flux/activation; lower = inhibition) at 10 µM; KCC2 cells, thallium flux FluoZin-2 fluorescence; AID 1456; Q9H2X9;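 active = thallium flux slope and its plate-corrected score both differing from the plate sample mean at a set confidence after two filtering rounds, in either direction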;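 note: slope of fluorescence scaled to starting intensity during 10 to 20 s after thallium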
# KCNK3 block: human KCNK3 channel inhibition, primary screen; CHO-KCNK3 thallium flux, FluxOR fluorescence; stronger effect = lower value; B-score at 10 µM; 340,000 compounds, 0.84% hits;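 active = B-score under library mean minus 4 SD, starting fluorescence ratio at most library mean plus 5 SD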;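 note: more negative B-score means stronger inhibition of thallium flux through KCNK3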
# KCNQ1 inh: human KCNQ1 channel inhibition; P51787; CHO-K1 KCNQ1, FluxOR thallium flux fluorescence; stronger effect = higher value; B-score at 10 µM; 310,000 compounds, 1.3% hits;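 active = compounds whose thallium flux B-score, printed positive for inhibition, exceeds three library SD while starting fluorescence stays within three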;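 note: channel opened by potassium depolarization with thallium stimulus after 20 min compound exposure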
# KCNK9 block: inhibitors of human KCNK9 two-pore domain potassium channel | AID 488922 | HEK293 KCNK9, FluxOR thallium flux fluorescence; stronger effect = lower value | Q9NPC2 | B-score at 10 µM | 310,000 compounds, 1.2% hits;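 active = ratio B-score over 3 SD below the library mean, with starting fluorescence within 5 SD of its mean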;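 note: negative B-score means less thallium flux so channel inhibition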
# KCNQ1 pot: potentiators or activators of human KCNQ1 potassium channel. AID 2648. 310,000 compounds, 0.35% hits. P51787. CHO-K1 KCNQ1, thallium flux FluxOR fluorescence; stronger effect = higher value. B-score at 10 µM;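 active = fluorescence ratio B-score, a plate-corrected score, at least three library SD, with initial intensity B-score within 5 SD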
#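 Assay system: CHO-K1 cells stably expressing KCNQ1; Medium: assay buffer with matched DMSO; Also added: K+/Tl+ depolarizing stimulus; Dosing: single dose; Timing: dye 90 min, compound 20 min, room temperature; Measured by: kinetic FluxOR thallium fluorescence, 10-s 1-Hz baseline, 110-s post-stimulus read; Read-out: peak-minus-minimum fluorescence over initial fluorescence, negative-control normalized, B-scored.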
# Starred values were filed as active, the others as inactive; i = inactive; . = not tested or not shown.
SMILES,hERG protect,Cl transport mod,KCNK3 block,KCNQ1 inh,KCNK9 block,KCNQ1 pot
COCCNC(=O)c1ccc(NC(=O)C2(c3ccccc3)CCCC2)cc1,7.5*,-0.966,i,i,i,i
COc1cc(C)nc(N2CCCC(C(=O)Nc3cc(Cl)ccc3OC)C2)n1 (stereo not given),-7.3,-0.987,i,i,-6.78*,i
Cc1occc1C(=O)NC(C)CCc1ccccc1 (stereo not given),0.0,-0.52,i,i,i,i
CCc1cccc(NC(=O)C2CCN(c3ncnc4sc(C)c(C)c34)CC2)c1,.,.,-10.8*,.,.,.
CCCOc1ccc(C(=O)NNC(=S)NC(=O)c2ccccc2)cc1,16.8*,.,i,i,i,34*
CC1CCCC(NC(=O)COC(=O)/C=C/c2ccc3c(c2)OCO3)C1C (stereo not given),-1.2,-0.647,i,i,i,i
CCC(C)(C(=O)NC1CCCC1)N(C(=O)Cc1cccs1)c1c(C)n(C)n(-c2ccccc2)c1=O (stereo not given),-37.9,0.504,i,10*,i,i
COc1ccccc1C(=O)NCCC(=O)N1CC=C(c2ccccc2)CC1,-7.6,.,i,i,i,i
Cc1cccc(C)c1NC(=O)CNC(=O)c1ccc2c(c1)NC(=O)CS2,.,.,i,.,.,.
CCOc1cc(CNCCO)cc(Br)c1OCc1ccc(Cl)cc1Cl,-16.9,.,i,i,-7.8*,i
CC(C)(C)OC(=O)N(Cc1ccccc1)Cc1ccccc1OCc1cccc(NC(=O)c2ccccc2)c1,.,.,i,.,.,.
CCCCOc1ccc(/C=C/C(=O)Nc2ccc([N+](=O)[O-])cc2C)cc1,-4.5,1.65,i,i,i,i
CCC(C)N(C(=O)CSc1nnc(-c2cccs2)n1C1CC1)C1CCS(=O)(=O)C1 (stereo not given),.,.,i,.,.,.
O=Cc1ccc(N2N=C(c3ccccc3)CC2c2ccccc2)cc1 (stereo not given),-14.1,.,i,8*,i,i
Cc1occc1C(=O)Nc1cccc(C(=O)O)c1,-6.4,0.635,i,i,i,i
CC(=O)c1c(O)cc(C)n(-c2ccc(F)cc2)c1=O,-6.0,-0.0111,i,i,i,8*
CN(C)CCNC(=O)c1cc(Br)ccc1Cl,-4.1,0.391,i,i,i,i
CCCSc1nc(C)cc(C)c1S(=O)(=O)c1ccccc1C,-1.5,.,i,i,-7.46*,i
O=C(CSc1ccccc1)NNC(=O)c1ccccc1O,-14.0,.,i,i,i,i
O=C(O)C1C2CCC(C2)C1C(=O)N1CCCC1 (stereo not given),-6.3,.,i,i,i,i
O=C(OCCN1CCN(c2ncc(C(F)(F)F)cc2Cl)CC1)c1ccc(Cl)cc1,-10.3,.,i,i,i,i
CCOC(=O)c1cc(C#N)c(Oc2cccc(C(F)(F)F)c2)nc1-c1ccccc1,-13.1,.,i,6*,i,i
Cc1cc(NC(=O)C(C)SCC(=O)Nc2ccc(Br)cc2Br)no1 (stereo not given),-14.1,.,i,i,i,i
C#CCN(C(=O)c1cc(COc2cccc(C(F)(F)F)c2)on1)C1CCCCC1,-10.7,.,i,i,i,i
COc1ccc(CCNC(=O)CNCC2CCCCC2)cc1OC,-7.0,.,i,i,i,i
SMILES,hERG protect,Cl transport mod,KCNK3 block,KCNQ1 inh,KCNK9 block,KCNQ1 pot
CCNC(=O)NC(=O)CSc1ccc(S(=O)(=O)N2CCCCC2)cn1,.,.,i,.,.,.
CN(C)c1ccc(/C=N\NC(=S)SCN2C(=O)C3CCC(C)(C2=O)C3(C)C)cc1 (stereo not given),.,6.39*,i,.,.,.
COc1ccc(CN(C)C(=O)c2cc(-c3ccccc3)nc3ccc(C)cc23)c(OC)c1OC,-34.0,.,i,6*,i,i
Cc1ccc(C(=O)NC(=S)N2CCN(c3ccccc3F)CC2)cc1,-8.9,.,i,i,i,i
CCOc1cc(CNCc2ccccc2)ccc1OCc1ccc(Cl)cc1,-20.7,.,i,7*,i,i
OC(CNCC(c1ccco1)N1CCCCC1)c1ccccc1 (stereo not given),5.9*,.,i,i,i,i
COc1ccc2cc(C(=O)NCc3ccccc3)c(=Nc3ccc(C(=O)O)cc3)oc2c1,6.8*,-2.32,i,i,i,i

# High-throughput results as filed in PubChem.
